The results in this text go back to ChEMBL document CHEMBL1138746, “Indolebutylamines as selective 5-HT(1A) agonists” (J Med Chem, 2004).

For one assay, the target named is D(2) dopamine receptor (Rattus norvegicus, UniProt P61169). Briefly: Displacement of [3H]spiperone from dopamine D2 receptor of rat striatal membranes. The class given is cell membranes, Membrane. Put shortly:
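Rat striatal membranes (0.3–1.0 mg protein/mL) were incubated with 0.1 nM [3H]spiperone in Tris-HCl buffer (pH 7.1) containing 120 mmol/L NaCl, 5 mmol/L KCl, 1 mmol/L CaCl2, 1 mmol/L MgCl2 and 0.1% ascorbic acid, at 37 °C for 15 min. Bound ligand was separated by filtration with three ice-cold washes. Nonspecific binding was defined with 1 mmol/L (+)-butaclamol. IC50 (50% inhibition of binding) came from 5–10 concentrations, each in triplicate.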
(In general: Loss of bound radioactivity is the signal in a displacement assay; it reports binding, not function.)

The target of assay [1] is T1, 5-hydroxytryptamine receptor 1A (Rattus norvegicus, UniProt P19327).
T1 sequence (P19327 whole entry): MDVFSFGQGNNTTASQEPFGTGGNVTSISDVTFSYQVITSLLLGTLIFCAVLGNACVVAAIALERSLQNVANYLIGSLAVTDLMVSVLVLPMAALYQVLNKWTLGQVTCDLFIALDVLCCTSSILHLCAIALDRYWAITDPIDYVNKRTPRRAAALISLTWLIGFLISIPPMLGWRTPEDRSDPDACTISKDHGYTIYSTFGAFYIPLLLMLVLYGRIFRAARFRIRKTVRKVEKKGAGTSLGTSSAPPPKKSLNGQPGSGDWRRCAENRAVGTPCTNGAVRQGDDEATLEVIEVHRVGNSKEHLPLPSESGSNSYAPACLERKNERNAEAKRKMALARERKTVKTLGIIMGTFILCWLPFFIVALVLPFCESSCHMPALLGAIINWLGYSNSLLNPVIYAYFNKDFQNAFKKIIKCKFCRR
In words: Inhibition of 8-OH DPAT bindign to rat hydroxytryptamine 1A receptor in hippocampal membranes.

Chain of D(2) dopamine receptor (P61169 whole entry): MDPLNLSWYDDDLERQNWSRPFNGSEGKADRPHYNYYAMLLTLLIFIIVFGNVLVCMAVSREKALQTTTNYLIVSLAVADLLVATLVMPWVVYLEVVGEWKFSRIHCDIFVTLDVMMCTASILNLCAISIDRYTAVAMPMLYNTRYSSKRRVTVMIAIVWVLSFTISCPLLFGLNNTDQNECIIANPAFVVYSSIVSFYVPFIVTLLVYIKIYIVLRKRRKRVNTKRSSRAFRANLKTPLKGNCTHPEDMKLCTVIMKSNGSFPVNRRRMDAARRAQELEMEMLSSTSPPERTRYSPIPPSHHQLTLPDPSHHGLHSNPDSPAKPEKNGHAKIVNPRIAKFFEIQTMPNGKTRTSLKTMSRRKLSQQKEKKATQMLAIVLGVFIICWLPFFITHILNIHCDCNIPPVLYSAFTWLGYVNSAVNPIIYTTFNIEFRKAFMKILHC

By IC50 is commonly meant the concentration that gives 50% inhibition. A lower IC50 goes with higher potency. Take `COc1ccc2[nH]cc(CCCCN3CCN(c4cc(OC)c(OC)c(OC)c4)CC3)c2c1`: the IC50 at D(2) dopamine receptor was > 100 nM; in assay [1] it was 333 nM.

Turning to `COc1ccc2[nH]cc(CCCCN3CCN(c4ccc5c(c4)OCO5)CC3)c2c1`, the IC50 came out at 100 nM on D(2) dopamine receptor and 4 nM in assay [1]. The corresponding values for `Oc1ccc2[nH]cc(CCCCN3CCN(c4ccccc4)CC3)c2c1` are 4.2 nM and 0.8 nM. In the same order, the values of `COc1ccc(N2CCN(CCCCc3c[nH]c4ccc(C(N)=O)cc34)CC2)c(OC)c1` are 100 nM and 0.07 nM. The corresponding values for `COc1ccc2[nH]cc(CCCCN3CCN(c4ccc5c(c4)CCO5)CC3)c2c1` are > 100 nM and 0.4 nM. As to `COc1ccc2[nH]cc(CCCCN3CC=C(c4ccc5c(c4)OCO5)CC3)c2c1`, the half-inhibitory concentration (IC50) was > 100 nM at D(2) dopamine receptor and 0.4 nM in assay [1].

Take `N#Cc1ccccc1N1CCN(CCCCc2c[nH]c3ccc(C(N)=O)cc23)CC1`: the IC50 worked out at 6.2 nM at D(2) dopamine receptor and 0.2 nM in assay [1]. The corresponding values for `CCOCCOCCOc1cccc(N2CCN(CCCCc3c[nH]c4ccc(C(N)=O)cc34)CC2)c1C#N` are 28 nM and 0.9 nM.

On to `O=C(O)c1ccc2[nH]cc(CCCCN3CCC(c4ccccc4)CC3)c2c1`, for which the IC50 on D(2) dopamine receptor was found to be 1000 nM; in assay [1] it was 100 nM. The corresponding values for `COc1ccc2[nH]cc(CCCCN3CC=C(c4ccc(O)cc4)CC3)c2c1` are ~100 nM and 0.4 nM. Turning to `COc1ccc2[nH]cc(CCCCN3CC=C(c4ccccc4)CC3)c2c1`, the IC50 in assay [1] came out at 20 nM.

As to `CCOc1ccc2[nH]cc(CCCCN3CCN(c4ccc(OC)cc4)CC3)c2c1`, the half-maximal inhibitory concentration (IC50) at D(2) dopamine receptor turned out to be 300 nM; in assay [1], 2 nM. For the molecule `COc1ccc2[nH]cc(CCCCN3CCN(c4ccc(O[Si](C)(C)C(C)(C)C)cc4)CC3)c2c1`, 70 nM corresponded to half-maximal inhibition in assay [1] (IC50).

`COC(=O)c1ccc2[nH]cc(CCCCN3CCN(c4ccccc4)CC3)c2c1`: the IC50 on D(2) dopamine receptor stood at 31 nM; in assay [1] it was 40 nM. The corresponding values for `COc1ccc2[nH]cc(CCCCN3CCN(c4ccc(O)cc4)CC3)c2c1` are 53 nM and 2 nM.

Turning to `CCOc1ccc(N2CCN(CCCCc3c[nH]c4ccc(OC)cc34)CC2)cc1`, the IC50 on D(2) dopamine receptor is > 100 nM; in assay [1], 0.8 nM.

Take `COc1ccc2[nH]cc(CCCCN3CCN(c4ccc5c(c4)OCCO5)CC3)c2c1`: the values for the IC50 (at D(2) dopamine receptor; in assay [1]) were 120 nM and 0.5 nM, respectively. In the same order, the values of `COc1ccc(N2CCN(CCCCc3c[nH]c4ccc(OCc5ccccc5)cc34)CC2)cc1` are > 100 nM and 34 nM.

Regarding `COC(=O)c1ccc2[nH]cc(CCCCN3CCN(c4ccc(OC)cc4)CC3)c2c1`, the IC50 was > 100 nM at D(2) dopamine receptor and 8 nM in assay [1]. `COCCOc1ccc(N2CCN(CCCCc3c[nH]c4ccc(OC)cc34)CC2)cc1` returned an IC50 in assay [1] of 2 nM. With `COc1ccc2[nH]cc(CCCCN3CCN(c4ccc(NC(C)=O)cc4)CC3)c2c1`, the IC50 is > 100 nM at D(2) dopamine receptor and 3 nM in assay [1]. `NC(=O)c1ccc2[nH]cc(CCCCN3CCC(c4ccccc4)CC3)c2c1`: the IC50 at D(2) dopamine receptor amounted to 17 nM; in assay [1], 0.1 nM.

Take `COc1ccc(N2CCN(CCCCc3c[nH]c4ccc(OC(C)=O)cc34)CC2)cc1`: the IC50 on D(2) dopamine receptor is > 100 nM; in assay [1] it was 0.5 nM. In the same order, the values of `COc1ccc2[nH]cc(CCCCN3CCN(c4ccc(OC)c(OC)c4)CC3)c2c1` are 100 nM and 10 nM.

For `COc1ccc2[nH]cc(CCCCN3CCN(c4ccc(OC(=O)C(C)(C)C)cc4)CC3)c2c1`, inhibition in assay [1] was half-maximal at 24 nM (IC50). This counts as double-digit nanomolar. In the case of `N#Cc1c(F)cccc1N1CCN(CCCCc2c[nH]c3ccc(C(N)=O)cc23)CC1`, the IC50 at D(2) dopamine receptor worked out at 5 nM; in assay [1] it was 0.01 nM.

For the molecule `NC(=O)c1ccc2[nH]cc(CCCCN3CCN(c4ccc5c(c4)CCO5)CC3)c2c1`, the IC50 on D(2) dopamine receptor is > 100 nM; in assay [1], 0.5 nM. In the same order, the values of `COc1c(Cl)cc(N2CCN(CCCCc3c[nH]c4ccc(C(N)=O)cc34)CC2)cc1Cl` are > 100 nM and 0.7 nM. The corresponding values for `CC(=O)Nc1ccc(N2CCN(CCCCc3c[nH]c4ccc(C(N)=O)cc34)CC2)cc1` are > 100 nM and 0.1 nM. As for `NC(=O)c1ccc2[nH]cc(CCCCN3CCN(c4ccc(O)cc4)CC3)c2c1`, the concentration for half-maximal inhibition (IC50) at D(2) dopamine receptor stood at 156 nM; in assay [1], 0.2 nM. The corresponding values for `COc1ccc2[nH]cc(CCCCN3CCN(c4cc(C)c(OC)c(C)c4)CC3)c2c1` are > 100 nM and 60 nM.

For `COc1ccc(N2CCN(CCCCc3c[nH]c4ccc(OC5CCCC5)cc34)CC2)cc1`, the IC50 on D(2) dopamine receptor is > 100 nM; in assay [1] it was 90 nM. The corresponding values for `O=C(O)c1ccc2[nH]cc(CCCCN3CCN(c4ccccc4)CC3)c2c1` are > 100 nM and 40 nM.

As to `NC(=O)c1ccc2[nH]cc(CCCCN3CCN(c4ccc5c(c4)OCCO5)CC3)c2c1`, the IC50 worked out at 40 nM on D(2) dopamine receptor and 0.2 nM in assay [1]. The corresponding values for `Oc1ccc2[nH]cc(CCCCN3CCC(c4ccccc4)CC3)c2c1` are 80 nM and 1 nM. In the same order, the values of `COc1ccc2[nH]cc(CCCCN3CCN(c4ccc(OCc5ccccc5)cc4)CC3)c2c1` are 220 nM and 30 nM. The corresponding values for `Oc1ccc2[nH]cc(CCCCN3CC=C(c4ccccc4)CC3)c2c1` [ROXINDOLE] are 5.6 nM and 0.8 nM.

Take `COc1ccc2[nH]cc(CCCCN3CCN(c4ccccc4)CC3)c2c1`: the concentration for half-maximal inhibition (IC50) on D(2) dopamine receptor worked out at 32 nM; in assay [1] it was 20 nM. The corresponding values for `COc1ccccc1N1CCN(CCCCc2c[nH]c3ccc(C(N)=O)cc23)CC1` are 1.2 nM and 0.1 nM. As for `CCCCCOc1ccc2[nH]cc(CCCCN3CCN(c4ccc(OC)cc4)CC3)c2c1`, the IC50 at D(2) dopamine receptor was > 100 nM; in assay [1], 200 nM. In the same order, the values of `COC(=O)c1ccc2[nH]cc(CCCCN3CCC(c4ccccc4)CC3)c2c1` are 113 nM and 20 nM. In the same order, the values of `COc1ccc2[nH]cc(CCCCN3CCN(c4ccc(OC(C)=O)cc4)CC3)c2c1` are > 100 nM and 1 nM.

In the case of `NC(=O)c1ccc2[nH]cc(CCCCN3CCN(c4ccccc4)CC3)c2c1`, the IC50 on D(2) dopamine receptor worked out at 7 nM; in assay [1], 0.1 nM. The corresponding values for `COc1ccc(C2=CCN(CCCCc3c[nH]c4ccc(OC)cc34)CC2)cc1` are > 100 nM and 0.6 nM. In the same order, the values of `NC(=O)c1ccc2[nH]cc(CCCCN3CCN(c4ccccc4C(N)=O)CC3)c2c1` are 97 nM and 0.3 nM. In the same order, the values of `COc1ccc2[nH]cc(CCCCN3CCN(c4ccc5c(c4)CCCO5)CC3)c2c1` are > 100 nM and 2 nM.
